Assay outcomes: PubChem BioAssay, The Scripps Research Institute Molecular Screening Center
5HT1a antag: human 5-HT1a receptor antagonists, primary screen, cell-based, CHO, Ga15 NFAT-bla reporter | CHO 5-HT1a Ga15 NFAT-bla reporter, antagonist mode | inhibition, % at 10 µM | 0.68% of 62,000 active;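 active = inhibition above the mean of all tested compounds plus 3 SD, cut at about 43% in these data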;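 note: receptor stimulated by 5-CT agonist at 100 nM near EC80; beta-lactamase reporter measured by ratiometric fluorescence of a cleavable substrate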
Target sequence (P08908 whole entry, looked up): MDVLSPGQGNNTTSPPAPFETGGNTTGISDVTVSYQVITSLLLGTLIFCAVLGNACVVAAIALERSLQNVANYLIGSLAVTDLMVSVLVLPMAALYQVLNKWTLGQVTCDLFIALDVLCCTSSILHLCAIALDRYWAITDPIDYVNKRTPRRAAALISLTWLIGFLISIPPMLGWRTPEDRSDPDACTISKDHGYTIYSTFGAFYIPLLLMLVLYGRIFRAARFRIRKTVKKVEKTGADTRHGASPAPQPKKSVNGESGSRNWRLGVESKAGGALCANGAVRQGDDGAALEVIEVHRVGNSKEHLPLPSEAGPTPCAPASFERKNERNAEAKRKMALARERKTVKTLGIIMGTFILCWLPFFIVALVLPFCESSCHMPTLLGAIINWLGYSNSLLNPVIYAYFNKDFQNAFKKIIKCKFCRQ
HTR1E antagonist: 5-HT1E receptor antagonists, primary screen, cell-based, HTS; 5-hydroxytryptamine receptor 1E (Homo sapiens), P28566; CHO 5-HT1E Ga15 NFAT-bla reporter, FRET, antagonist; inhibition, % at 6 µM; 0.99% of 65,000 active; AID 571, 2007;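 active = inhibition above a set limit, the mean inhibition across every tested compound plus 3 SD, cut at about 29% in these data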;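 note: signal is the 460 over 535 nm emission ratio of beta-lactamase substrate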
S1P3 agonist: human S1P3 receptor agonists, primary screen, cell-based, primary and confirmation, NFAT-BLA reporter. Sphingosine 1-phosphate receptor 3 (Homo sapiens), Q99500. S1P3 NFAT-BLA reporter cells, agonism, FRET ratio; relative to 1 µM S1P, basal subtracted. activation, % at 4.5 µM. 0.1% of 60,000 active;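 active = activation above the screen-wide mean plus 3 SD, cut at about 4.5% in these data, passing the limit was not always enough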
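material = human S1P3 NFAT-BLA reporter CHO cells | schedule = 4 h compound at 37 °C, 2 h substrate at RT | measured by = fluorescent BLA substrate, ex 405 nm, em 460/535 nm ratio | controls = 1 µM S1P reference | replication = primary once, confirmation triplicate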
5HT1a ag: human 5-HT1a receptor agonists, primary screen, cell-based, CHO, Ga15 NFAT-bla reporter; 5-hydroxytryptamine receptor 1A (Homo sapiens), P08908; CHO 5-HT1a Ga15 NFAT-bla reporter, FRET ratio; 0% basal, 100% maximal reference agonist; activation, % at 10 µM; 0.56% of 65,000 active; AID 567, 2006;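 active = activation above the screen-wide mean activation plus 3 SD, cut at about 19% in these data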
S1P1 ag pot: S1P1 agonists and agonism potentiators, primary screen, cell-based, primary and confirmation screens, CRE-bla reporter; Sphingosine 1-phosphate receptor 1 (Homo sapiens), P21453; S1P1 CRE-bla cells, forskolin, beta-lactamase FRET, potentiator mode; S1P1 agonist co-added at EC20, 2 nM; 100% = saturating reference agonist, 0% = basal; activation, % at 9.5 µM; 0.57% of 56,000 active; AID 449, 2006;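 active = activation above a cutoff set at the mean activation of all tested compounds plus 3 SD, cut at about 54% in these data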;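 note: forskolin at 4 µM as EC80 and the EC20 agonist is SEW2871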
5HT1E ag: 5-HT1E receptor agonists, primary screen, cell-based, HTS | CHO 5-HT1E Ga15 NFAT-bla reporter, FRET; 0% DMSO wells, 100% control agonist wells | 0.69% of 65,000 active | 5-hydroxytryptamine receptor 1E (Homo sapiens), P28566 | activation, % at 6 µM;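 active = activation above a set limit, the screen-wide mean activation plus 3 SD, cut at about 8.5% in these data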
Each line names hits and unclear results; the compound was inactive in the other large screens. Rows were chosen to be rich in hits. Some 3% of all compounds tested hit in one or more screens of this group.

CCc1oc2ccccc2c1C(=O)c1cc(Br)c(O)c(Br)c1	S1P1 ag pot 68 (no result: 5HT1a antag)
COc1ccccc1C(=O)NCCCN1CCCC1=O	none
O=C(NC1CCCCC1)C1CCCN1S(=O)(=O)c1cccc2nsnc12 (configuration not stated)	none
O=C(O)C1CCCCC1C(=O)NCCc1c[nH]c2ccccc12 (configuration not stated)	5HT1a ag 22, 5HT1E ag 99
CCCCC(c1nnnn1CC1CCCO1)N1CCN(c2cccc(C)c2C)CC1 (configuration not stated)	5HT1E ag 37.9
COc1ccccc1-c1nnc2n1N=C(c1ccc(O)c(O)c1)CS2	HTR1E antagonist 66 (no result: 5HT1a antag)
Brc1ccccc1C1=Nn2c(nnc2-c2ccccc2)SC1	HTR1E antagonist 33
CCC(C)(C(=O)NC1CCCCC1)N(Cc1ccco1)C(=O)c1ccc2c(c1)OCO2 (configuration not stated)	5HT1a antag 44
c1ccc(-c2oc3ncnc(NCCCn4ccnc4)c3c2-c2ccccc2)cc1	5HT1a antag 63, HTR1E antagonist 29
COc1ccc(N(CC(=O)Nc2cc(Cl)ccc2OC)S(=O)(=O)c2c(C)noc2C)cc1	HTR1E antagonist 35
O=C(CN1CCN(c2ccc(Cl)cc2)CC1)c1ccc2c(c1)OCO2	5HT1E ag 15
CCCCN(C)CCNC(=O)c1ccc2c(c1)NC(=O)C(N1CCCCC1)S2 (configuration not stated)	none
CCOC(=O)c1[nH]c2ccc(OC)cc2c1NC(=O)OC	none
C=CS(=O)(=O)c1ccc(Oc2ccc(S(=O)(=O)C=C)cc2)cc1	5HT1a antag 105.6, HTR1E antagonist 102.8, S1P1 ag pot 124.5
CCOC(=O)c1cccc(NC(=O)CSc2nnc(COc3ccccc3C)o2)c1	none
CCCn1nc(-c2nnc(-c3ccc(C)c(C)c3)o2)c2ccccc2c1=O	none
COC(=O)c1cc2sccc2n1CC(=O)N1CCCc2ccccc21	none
CCOC(=O)c1c(-c2ccccc2)nnn1-c1nc(OCC)nc(N2CCCCC2)n1	none
CC(=O)Nc1ccc(NC(=O)CN(C)CCC#N)cc1	none
COc1cccc(CNc2nc3ccccc3n2CCN2CCCCC2)c1OC	5HT1a antag 43
CC1=CCC(C(C)(C)NC(=O)c2ccccc2)C/C1=N\O (configuration not stated)	none
CCN1CCN(Cc2ccc(OC)c(OCc3ccccc3)c2)CC1	none
Brc1ccc(CSc2nnc(-c3ccccn3)n2Cc2ccco2)cc1	5HT1a antag 65.4 (no result: S1P3 agonist, S1P1 ag pot)
c1ccc(CNC2=NCCCCC2)cc1	5HT1E ag 12.8
CCOc1ccc(C2=Nn3c(nnc3-c3ccccc3OC)SC2)cc1	HTR1E antagonist 75 (no result: 5HT1a antag)
CCOc1ccc(NC(=O)CN(C)CC(=O)Nc2ccccc2C#N)cc1OCC	5HT1a ag 288.6
Cc1cc2ccccc2c(=O)n1CC(=O)N(C)c1ccc(F)cc1	none
COC(=O)c1ccc2c(=O)sc(N3CCC(C(N)=O)CC3)nc2c1	none (no result: S1P3 agonist, S1P1 ag pot)
O=C(Nc1ccc(N2CCOCC2)c(Cl)c1)c1cccnc1	none
CNc1oc(-c2ccc(OCc3ccccc3)cc2)nc1C#N	S1P1 ag pot 73.3
CCCCOc1ccc(CN(C)c2ncnc(N)n2)cc1	HTR1E antagonist 32 (no result: 5HT1a antag)
CC1CCCCN1C(=O)CSc1nnc(-c2c[nH]c3ccccc23)o1 (configuration not stated)	5HT1E ag 23
COC(=O)c1cc2sc(Cl)cc2n1CC(=O)Nc1cccc(SC)c1	5HT1a antag 48
Cc1ccc(-c2nnc(SCc3ccccc3F)o2)cc1	S1P1 ag pot 92.6
O=c1n(CCCN2CCN(c3cccc(Cl)c3)CC2)nc2ccccn12	5HT1E ag 9.5 (no result: 5HT1a antag)
CCCCOc1ccccc1C1C(C(=O)OC)=CN(CC)C=C1C(=O)OC	5HT1a ag 39.5
c1ccc(CN2CCN(c3ncnc4c3[nH]c3ccccc34)CC2)cc1	HTR1E antagonist 35.4, S1P1 ag pot 62.9 (no result: 5HT1a antag)
CCn1c(SCC(=O)Nc2ccc(OCc3ccccc3)cc2)nnc1-c1ccco1	none
CCC1CCCCN1C(=O)CSc1nnc(-c2ccco2)o1 (configuration not stated)	none
CN1CC(=O)NC1=NC(=O)c1ccc(Cl)c(S(=O)(=O)N2CCCCCC2)c1	none
CC(C)CC1(C)NC(=O)N(CCN2C(=O)c3ccccc3C2=O)C1=O (configuration not stated)	none
CCOC(=O)N1CCN(C(=O)C(c2ccccc2)c2ccccc2)CC1	none (no result: S1P3 agonist, S1P1 ag pot)
N#Cc1nc(-c2cccs2)oc1NCCc1ccccc1	HTR1E antagonist 35.5 (no result: 5HT1a antag)
Cc1csc2ncc(C(=O)NCc3ccccn3)c(=O)n12	none
CCNC(=O)CN(C1CCCCC1)S(=O)(=O)c1ccc(F)cc1	none (no result: S1P3 agonist, S1P1 ag pot)
N#CCSc1nnc(COc2ccc3ccccc3c2)o1	none
CCCOc1ccccc1C1C(C(=O)OC)=CN(C(C)C)C=C1C(=O)OC	none
COc1ccc(CC(=O)Nc2c3c(nn2-c2cccc(C)c2C)CS(=O)C3)cc1 (configuration not stated)	5HT1E ag 19
CCS(=O)(=O)CCSc1nc2ccccc2o1	none (no result: S1P1 ag pot)
COc1ccc(CNc2nc3ccccc3n2CCN2CCCCC2)c(OC)c1	5HT1a antag 44
CCc1nn(CCCC(=O)N2CCc3ccccc3C2)c(=O)c2cc3occc3n12	none
CSCC[C@H](NC(=O)Nc1ccc(C)cc1C)C(=O)O	5HT1a ag 110.8
CCCc1nc2ccccc2c2nc(N)nn12	HTR1E antagonist 34
O=C(NC1CCCCC1)C(c1ccco1)N(Cc1ccco1)C(=O)c1ccco1 (configuration not stated)	5HT1a antag 48.7
Brc1ccc(C2=Nn3c(nnc3-c3n[nH]c4c3CCC4)SC2)cc1	HTR1E antagonist 57
